Assay results pooled from the literature.
Compare with care: the assays were run in different laboratories. pEC50, pIC50, pKd: −log10 of the molar value.
Mc1r: Melanocyte-stimulating hormone receptor (Mc1r, Mus musculus, UniProt Q01727)
PSMB8: Proteasome subunit beta type-8 (PSMB8, Homo sapiens, UniProt P28062)
GCGR: Glucagon receptor (GCGR, Homo sapiens, UniProt P47871)

CCOc1ccc2c(-c3cc(C)nc(Nc4cc(OC)cc(C(F)(F)F)c4)n3)cnn2n1 — pIC50 (Homeodomain-interacting protein kinase 2 (HIPK2, Homo sapiens, UniProt Q9H2X6); enzyme activity; inhibitor): < 5.00
CSCC[C@H](NC(=O)[C@@H](NC(=O)[C@@H](N)Cc1ccc(O)cc1)C(C)C)C(=O)NCC(=O)N[C@@H](Cc1c[nH]cn1)C(=O)N[C@@H](Cc1ccccc1)C(=O)N[C@@H](CCCNC(=N)N)C(=O)N[C@@H](Cc1c[nH]c2ccccc12)C(=O)N[C@@H](CC(=O)O)C(=O)O — pEC50 (Mc1r; reporter gene; agonist): 6.37
Cc1ncc(C(=O)N[C@@H](CC2CCC3CCCCC3C2)C(=O)N[C@@H](CC(C)C)C(=O)N[C@H](/C=C/S(C)(=O)=O)Cc2ccc(CN)cc2)s1 (stereo partly shown) — pIC50 (PSMB8; enzyme activity; inhibitor; lysate): < 5.00
CC1=C(/C=C/C(C)=C/C=C/C(C)=C/C=O)C(C)(C)CCC1 — pKd (Cellular retinoic acid-binding protein 2 (CRABP2, Homo sapiens, UniProt P29373, L122E/R112L/R133K); binding; fluorescence): 8.87
N#Cc1ccc(COc2cccc(C3CCN(Cc4nc5ccc(C(=O)O)cc5n4C[C@@H]4CCO4)CC3)n2)c(F)c1 — pEC50 (GCGR; cAMP; agonist): < 4.70
Cc1ncc(C(=O)N[C@@H](CCC2CCCCC2)C(=O)N[C@@H](CC(C)C)C(=O)N[C@H](/C=C/S(C)(=O)=O)Cc2ccc(CN)cc2)s1 — pIC50 (PSMB8; enzyme activity; inhibitor; lysate): 6.39
CC[C@H](C)[C@H](NC(=O)[C@H](CO)NC(=O)[C@H](Cc1ccc(O)cc1)NC(=O)[C@H](CC(=O)O)NC(=O)[C@H](CO)NC(=O)[C@@H](NC(=O)[C@H](Cc1ccccc1)NC(=O)[C@@H](NC(=O)CNC(=O)[C@H](CCC(=O)O)NC(=O)[C@H](C)NC(=O)[C@@H](N)Cc1ccc(O)cc1)[C@@H](C)O)[C@@H](C)CC)C(=O)N[C@@H](C)C(=O)N[C@@H](CCSC)C(=O)N[C@@H](CC(=O)O)C(=O)N[C@@H](CCCCN)C(=O)N[C@H](C(=O)N[C@@H](Cc1c[nH]cn1)C(=O)N[C@@H](CCC(N)=O)C(=O)N[C@@H](CCC(N)=O)C(=O)N[C@@H](CC(=O)O)C(=O)N[C@@H](Cc1ccccc1)C(=O)N[C@H](C(=O)N[C@@H](CC(N)=O)C(=O)N[C@@H](Cc1c[nH]c2ccccc12)C(=O)N[C@@H](CC(C)C)C(=O)N[C@@H](CC(C)C)C(=O)N[C@@H](C)C(=O)N[C@@H](CCC(N)=O)C(=O)N[C@@H](CCCCN)C(=O)NCC(=O)N[C@@H](CCCCN)C(=O)N[C@@H](CCCCN)C(=O)N[C@@H](CC(N)=O)C(=O)N[C@@H](CC(=O)O)C(=O)N[C@@H](Cc1c[nH]c2ccccc12)C(=O)N[C@@H](CCCCN)C(=O)N[C@@H](Cc1c[nH]cn1)C(=O)N[C@@H](CC(N)=O)C(=O)N[C@H](C(=O)N[C@H](C(=O)N[C@@H](CCC(N)=O)C(=O)O)[C@@H](C)O)[C@@H](C)CC)C(C)C)[C@@H](C)CC — pEC50 (GCGR; reporter gene; agonist; luciferase): < 6.00
N=C(N)NCCC[C@H](N)C(=O)N[C@@H](Cc1ccccc1)C(=O)NCC(=O)O — pEC50 (Mc1r; reporter gene; agonist): < 4.00
Cc1ncc(C(=O)N[C@@H](CC(C)C)C(=O)N[C@@H](CC2CCCC3CCCCC32)C(=O)N[C@H](/C=C/S(C)(=O)=O)Cc2ccc(CN)cc2)s1 (stereo partly shown) — pIC50 (PSMB8; enzyme activity; inhibitor; lysate): < 5.00
N=C(N)NCCC[C@H](NC(=O)[C@H](CC(=O)O)NC(=O)[C@@H](N)Cc1c[nH]c2ccccc12)C(=O)N[C@@H](Cc1ccccc1)C(=O)NCC(=O)O — pEC50 (Mc1r; reporter gene; agonist): < 4.00
CN1CCN(c2ccc(Nc3ncc4cc(C#N)c(=O)n(C5CCCC5)c4n3)cc2)CC1 — pIC50 (Dual specificity tyrosine-phosphorylation-regulated kinase 1B (DYRK1B, Homo sapiens, UniProt Q9Y463); enzyme activity; inhibitor): 6.62
Cc1ncc(C(=O)N[C@@H](CC(C)C)C(=O)N[C@@H](CCC2CCCCC2)C(=O)N[C@H](/C=C/S(C)(=O)=O)Cc2ccc(CN)cc2)s1 — pIC50 (PSMB8; enzyme activity; inhibitor; lysate): 5.40
CCCC[C@H](NC(=O)[C@@H](NC(=O)[C@@H](N)Cc1ccc(O)cc1)C(C)C)C(=O)NCC(=O)N[C@@H](Cc1c[nH]cn1)C(=O)N[C@@H](Cc1ccccc1)C(=O)N[C@@H](CCCN=C(N)N)C(=O)N[C@@H](Cc1c[nH]c2ccccc12)C(=O)N[C@@H](CC(=O)O)C(=O)N[C@@H](CCCN=C(N)N)C(=O)N[C@@H](Cc1ccccc1)C(=O)NCC(=O)O — pEC50 (Mc1r; reporter gene; agonist): 6.41
